Reference: article PMC6722387 (Cellular and Molecular Gastroenterology and Hepatology, 2019)

How the values were obtained:
[1] = test system: human intestinal tissue; settings: human intestinal tissue / human in vivo; cited from earlier work
[2] = test system: human iPS-IECMs; test: Determination of Fg value; format: in vitro ADME; settings: 3 μM MDZ apical, 60-minute incubation
Outline: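 Monolayers on inserts were preincubated 10 min at 37°C in HBSS with 10 mM HEPES, pH 7.4. Apical: 3 μM midazolam in HBSS; basolateral: HBSS with 0.1% DMSO. After 60 min at 37°C, both chambers and the twice-washed cells were collected into acetonitrile/ethanol (7:3) with candesartan internal standard. Midazolam and 1′-OH midazolam were quantified by UPLC-MS/MS. Fg was derived from summed metabolite across all compartments plus basolateral and cellular midazolam.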

[3] = test system: human iPS-IECMs; test: LY permeability test across human iPS-IECMs; format: in vitro ADME; settings: Ad-LacZ- and Ad-TF-transduced cells; apical to basolateral; 60 μM LY, 70 min, 37°C

For `Cc1ncc2n1-c1ccc(Cl)cc1C(c1ccccc1F)=NC2` [MDZ, midazolam], the “Fg (fraction passing the gut wall)” value [1] is given as 0.57 and the “Fg (fraction passing the gut wall)” value [2] is given as 0.73.
With LY CH Dipotassium Salt the “Lucifer yellow (LY) Papp” value [3] was “approximately 0.44 ×10^–6 cm/s”.
